Screens from PubChem BioAssay.
PAX8 reporter: inhibitors of PAX8 transcriptional activity in RMG-I cells | RMG-I TPO-luciferase reporter, SteadyGlo, 24 h | inhibition, % at 12.6 µM | 360,000 tested, 1.2% active;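 active = mean replicate inhibition at least 60% with every replicate also reaching 60%; inconclusive = only one of the two criteria is met; inactive = mean below 60% and not all replicates reaching 60%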;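 also: luciferase light reporting Pax8 driven TPO promoter activity; plate controls were median of neutral control wells for no effect and mitoxantrone controls for full effect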
Glyco luc inh: blocks N-linked glycosylation in D54 reporter cells; D54 ERlucT glycosylation luciferase reporter, 24 h; percent of 100 nM tunicamycin response; reporter increase, % at 12.5 µM; 360,000 tested, 0.23% active;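 active = mean luciferase reporter signal, scaled so untreated is 0 and the glycosylation-blocking control 100, at or above a set limit in every replicate; inconclusive = mean reaches the limit but not every replicate does; inactive = mean below the limit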;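 also: luciferase carries N-glycosylation sites so blocking glycosylation raises the light; 0% = median of neutral control wells and 100% = median of 100 nM tunicamycin wells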
Env fusion inh: HIV envelope-mediated fusion inhibition. HeLa-JRFL Env/CEM21 cell fusion, luciferase. inhibition, % at 12.3 µM. 360,000 tested, 1.1% active. AID 651610;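 active = mean replicate inhibition score of at least 50 and every replicate individually at or above 50; inconclusive = only one of the two criteria met; inactive = mean below 50 and not all replicates reaching 50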;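 also: 0% = plate neutral controls and 100% = maraviroc near 300 nM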
FN deposit inh: fibronectin deposition inhibition | 350,000 tested, 0.086% active | inhibition, % at 12.6 µM | AH1F fibroblasts, Alexa488-fibronectin deposition fluorescence, overnight;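 active = mean inhibition across replicates of 30% or more, regardless of how many single replicates reach that level; inconclusive = mean under 30% yet at least half of replicates reach 30%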;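 also: positive control wells lacked labelled fibronectin entirely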
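test system = AH1F fibroblasts assembling fluorescent fibronectin matrix | quantity = 10000 AH1F cells per well | buffer or medium = DMEM plus 2% serum, read in PBS | doses = single dose, pinned | incubation = 1 h cell attachment, overnight exposure to compound and label | detection = fluorescence at 485 nm excitation, 525 nm emission | read-out basis = inhibition from reduced deposited-fibronectin fluorescence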
AF4-AF9 inh: blocks AF4 peptide binding to human AF9 | 350,000 tested, 0.47% active | inhibition, % at 10 µM | P42568 | AID 651704 | AlphaScreen, biotin-AF4 peptide binding to FLAG-AF9;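 active = every replicate reaching a set inhibition limit, whatever the replicate mean, cut at about 25% in these data; inconclusive = mean inhibition reaches that limit but some replicates miss it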;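 also: 0% = plate neutral control median and 100% = total signal loss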
Target sequence (P42568 whole entry, looked up): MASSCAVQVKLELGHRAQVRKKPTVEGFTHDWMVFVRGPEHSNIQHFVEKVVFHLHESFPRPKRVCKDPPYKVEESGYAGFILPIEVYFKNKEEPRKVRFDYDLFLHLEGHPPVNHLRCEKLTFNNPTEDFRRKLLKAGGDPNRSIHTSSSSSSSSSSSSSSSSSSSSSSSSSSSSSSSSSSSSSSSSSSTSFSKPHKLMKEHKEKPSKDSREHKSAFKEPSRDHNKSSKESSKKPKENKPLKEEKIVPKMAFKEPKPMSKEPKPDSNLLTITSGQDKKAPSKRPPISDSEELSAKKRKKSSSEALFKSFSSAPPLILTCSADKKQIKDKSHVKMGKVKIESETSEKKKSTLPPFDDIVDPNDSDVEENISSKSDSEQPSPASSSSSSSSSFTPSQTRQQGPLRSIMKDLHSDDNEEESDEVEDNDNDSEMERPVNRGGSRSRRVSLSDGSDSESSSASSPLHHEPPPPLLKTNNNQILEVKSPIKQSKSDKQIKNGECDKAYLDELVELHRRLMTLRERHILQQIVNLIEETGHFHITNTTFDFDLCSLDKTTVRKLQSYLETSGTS
EWS-Fli inh: EWS/Fli transcriptional activity inhibition. A673 NR0B1-luciferase reporter, viability-normalised. inhibition, % at 12.6 µM. 350,000 tested, 0.67% active. AID 651661;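 active = mean inhibition of at least 50% after viability correction, with every replicate also passing that limit; inconclusive = mean reaches 50% but only one of two replicates passes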;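 also: firefly luciferase signal divided by Alamar Blue viability fluorescence both relative to DMSO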
* marks the source's active call; other numbers are inactive results; ? = inconclusive; nt = no result shown; ! = not confirmed by another sample; [ ] = remark or other dose. Compounds with a hit are over-represented: about 2.5% of the library has one in this group of screens.

SMILES | PAX8 reporter | Glyco luc inh | Env fusion inh | FN deposit inh | AF4-AF9 inh | EWS-Fli inh
CC1CC(=O)NN=C1c1ccc(NCCO)c([N+](=O)[O-])c1 (stereo not drawn) | nt | 0.6 | 61.8* | 7.6 | nt | nt
Cc1ccc(-c2nnnn2-c2ccc(C)cc2)cc1 | -14.5 | -0.8 | 13.8 | -16.2 | -0.8 | -11.4
COc1ccc(C2C(C#N)=C(N)Oc3c2ccc2cccnc32)cc1OC (stereo not drawn) | 85.8* | 4.6 | -462.9 | -0.8 | ? | 26.0
CO[C@H]1CN(C)C(=O)c2cc(NC(=O)C3CCOCC3)ccc2OC[C@@H](C)N(CC2CC2)C[C@H]1C | -3.2 | nt | 4.9[16.7 µM] | 4.9 | nt | 0.2
O=C1[C@H]2[C@@H](c3ccc(Cl)cc3)N3C(=O)N(c4cccc(Br)c4)C(=O)[C@@]3(Cc3ccc(Cl)cc3)[C@H]2C(=O)N1C1CCCCC1 | 19.3 | 0.0 | 82.5* | -7.3 | -0.7 | -5.2
C[C@@H]1CN([C@@H](C)CO)C(=O)c2cccc(NS(=O)(=O)c3ccc(F)cc3)c2O[C@H]1CN(C)S(=O)(=O)c1ccc(F)cc1 | -46.9 | nt | 10.0[16.7 µM] | nt | -1.1 | -4.6
C[C@H](CO)N1C[C@H](C)[C@H](CN(C)C(=O)c2cccc(F)c2)Oc2ncc(-c3ccccc3)cc2C1=O | nt | nt | 21.0[16.7 µM] | 34.5* | nt | -6.3
COc1ccc(-c2cn[nH]c2N)c(OC)c1 | nt | -9.4 | 81.2* | -6.5 | nt | nt
C[C@H](CO)N1C[C@H](C)[C@H](CN(C)Cc2ccc(C(=O)Nc3ccccc3N)cc2)Oc2c(NC(=O)C3CC3)cccc2C1=O | nt | nt | 34.6[16.7 µM] | nt | 2.1 | 26.3
COc1ccc(S(=O)(=O)Nc2ccc3c(c2)CC(=O)N([C@@H](C)CO)C[C@@H](C)[C@H](CN(C)Cc2ccc(C(F)(F)F)cc2)O3)cc1 | 110.7* | nt | 72.7*[16.7 µM] | -4.7 | 1.2 | 41.7
Cc1ccc(NC(=O)c2ccc(OC(F)(F)F)cc2)cc1S(=O)(=O)N(C)C | 12.8 | -5.6 | 62.0* | -2.3 | nt | nt
Cc1ccc(S(=O)(=O)NC2c3cccc4cccc(c34)C2Sc2nc(C)cc(C)n2)cc1 (stereo not drawn) | 22.2 | -5.5 | 98.0* | -6.0 | nt | nt
COC(=O)[C@@]1(C)[C@H]2C(=O)N(Cc3ccccc3)C(=O)[C@H]2[C@H]2CN=C(SCc3ccc(Cl)cc3)N21 | 9.0 | -1.4 | 78.5* | -0.4 | 0.5 | 10.6
COc1ccc(C2C(C#N)=C(N)Oc3cc(N)ccc32)cc1 (stereo not drawn) | -100.2 | 1.0 | 5.2 | 4.5 | -13.2 | -0.5
O=C(c1ccccc1)N1CC2(C1)[C@@H](c1ccccc1)[C@@H](CO)N2C(=O)CC1CC1 | nt | nt | nt | nt | -3.2 | nt
CCCC(=O)Nc1nc(C)c(-c2csc(Nc3cc(OC)ccc3OC)n2)s1 | 48.2 | -5.3 | -19.7 | -5.7 | nt | 32.0
CN(c1ccccc1)c1ccc(/C=C/[N+](=O)[O-])cc1 | -3.6 | -20.5 | -213.8 | 4.1 | -5.1 | 64.2*
COCC(=O)N(C)C[C@@H]1Oc2ncc(-c3ccc(F)cc3)cc2C(=O)N([C@H](C)CO)C[C@@H]1C | nt | nt | 11.2[16.7 µM] | nt | -0.5 | -5.4
CCOC(=O)N1CCN(C(=O)/C(=C/c2cccc3ccccc23)NC(=O)c2ccc(OC)c(OC)c2)CC1 | 71.6* | -0.3 | 8.7 | -5.8 | 3.1 | 4.9
COc1ccc(CN(C)C[C@H]2OCCCC[C@H](C)Oc3ccc(NS(=O)(=O)c4ccc(OC)cc4)cc3C(=O)N([C@@H](C)CO)C[C@H]2C)cc1 | -12.2 | nt | nt | 8.5 | 8.4 | -17.3
Cc1ccc(S(=O)(=O)Nc2ccc3c(c2)C(=O)N([C@H](C)CO)C[C@@H](C)[C@@H](CN(C)C(=O)Nc2ccccc2)OCCCC[C@H](C)O3)cc1 | -16.3 | nt | -120.8[16.7 µM] | nt | -0.4 | -6.0
C[C@H]1CN([C@@H](C)CO)C(=O)c2cccc(NC(=O)Nc3ccc(C(F)(F)F)cc3)c2O[C@H]1CN(C)Cc1ccc(C(F)(F)F)cc1 | -1.5 | nt | -6.6[16.7 µM] | nt | -0.6 | -6.8
C=C(C)CNC(=S)N/N=C/C1=CCC2CC1C2(C)C (stereo not drawn) | -8.3 | -7.1 | 28.9 | -8.4 | nt | nt
CN(C)c1ccc(-c2nc3cc(N)ccc3o2)cc1 | 33.3 | -18.8 | -48.3 | -6.2 | -0.3 | 65.2*
CCNC(=O)C[C@@H]1CC[C@H]2[C@@H](COC[C@@H](O)CN2C(=O)c2ccccn2)O1 | -10.7 | nt | 11.1[16.7 µM] | -4.6 | -0.8 | 4.0
SMILES | PAX8 reporter | Glyco luc inh | Env fusion inh | FN deposit inh | AF4-AF9 inh | EWS-Fli inh
N#Cc1c(N)n(CCc2ccc(F)cc2)c2nc3ccccc3nc12 | nt | 58.2* | nt | nt | nt | nt
COCC(=O)Nc1ccc2c(c1)OC[C@@H](C)N(C(=O)c1ccccc1)C[C@H](C)[C@H](OC)CN(C)C2=O | nt | nt | nt | -3.3 | -1.1 | 2.1
CCCCNC(=S)N/N=C/C1=CCC2CC1C2(C)C (stereo not drawn) | 1.2 | -9.2 | 84.4* | -4.8 | nt | nt
CC(=O)N1CC2(C1)[C@H](c1ccc(-c3cccc(F)c3)cc1)[C@@H](CO)N2CC1CC1 | -3.8 | nt | -22.3[16.7 µM] | 1.4 | -2.8 | -0.8
C[C@@H]1CN([C@H](C)CO)S(=O)(=O)c2ccc(C3=CCCCC3)cc2O[C@H]1CN(C)C(=O)c1ccccc1 | nt | nt | -16.2[16.7 µM] | -2.3 | 5.8 | 5.0
CN(C)CCCNS(=O)(=O)c1ccc(N2CCN(Cc3ccc4c(c3)OCO4)CC2)c([N+](=O)[O-])c1 | 5.1 | 2.6 | 1.1 | 6.8 | 14.3 | 52.3*
CCCNC(=O)N1CCC2(CC1)CN(Cc1ccccc1)[C@@H](CO)c1[nH]c3cc(OC)ccc3c12 | nt | nt | -287.0[16.7 µM] | nt | 2.6 | 21.3
COc1ccccc1NC(=O)Nc1nc(C(N)Cc2ccc(Cl)cc2)cs1 (stereo not drawn) | -14.3 | -5.5 | 64.1* | -11.5 | 5.3 | -15.6
Clc1cccc(CN2CCC3CC2c2cc(N4CCCCC4)ccc23)c1 (stereo not drawn) | 2.6 | 0.7 | 4.6 | -1.7 | 25.9* | -12.3
O=C(C=C=Nc1ccccc1)C(=O)N=C=Cc1ccccc1 | 79.7* | 20.3 | -12.6 | 7.8 | -0.4 | 6.9
Cc1ccc(COC[C@H](CC(C)C)N2CCN(C(=O)c3cccc(C(F)(F)F)c3)CCC2=O)cc1 | 5.3 | nt | 2.5 | -3.1 | -1.1 | 14.8
Cn1c(-c2ccccc2)cnc1NCc1ccccc1 | 15.7 | 2.1 | -11.7 | -0.2 | 8.3 | -23.8
